Columns and labels:
[1] = tested on: patients with advanced solid tumors; assay: Objective response according to RECIST v1.1; format: in vivo, human
Outline: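 Investigator-assessed objective response per RECIST v1.1, based on change in the sum of longest diameters of target lesions. Patients received the test compound once or twice daily on continuous or intermittent schedules.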

[2] = Dose-limiting toxicities, MTD and RDE; format: in vivo, human
Outline: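 Patients with metastatic or locally advanced unresectable solid tumors received test compound alone, fasting, QD from 5 mg upward, plus 2 weeks on/1 week off and 150 mg BID 4 days on/3 days off schedules. The DLT window was 21 days with a 30% target DLT rate. A Bayesian 2-parameter logistic model with overdose control and a schedule covariate gave posterior DLT probabilities (mean, percentiles). Analysis set N = 52.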

[3] = tested on: immune cell subsets; assay: Immunophenotyping of whole blood by flow cytometry; format: in vivo, human; conditions: doses ≥130 mg, on-treatment period; full recovery during treatment breaks
[4] = Noncompartmental PK of tuvusertib in plasma; format: in vivo, human
[5] = tested on: ATM^mut non–small cell lung cancer (NSCLC) xenograft model; conditions: monotherapy; Supplementary Fig. S1; cited from earlier work
[6] = Treatment-emergent adverse events, first-in-human dose-escalation study; format: in vivo
Outline: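 Safety set comprised all patients given ≥1 dose (N = 55; 5–270 mg, QD or BID schedules). TEAEs were counted from the first dose until 30 days after the last. Baseline was the last value before the first dose.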

[7] = tested on: circulating tumor DNA; assay: Molecular response in plasma ctDNA; format: in vivo, human
[8] = tested on: ARID1A^mut gastric cancer xenograft model; conditions: monotherapy; Supplementary Fig. S1; cited from earlier work
[9] = lartesertib, niraparib, cisplatin, gemcitabine, irinotecan; preclinical; cited from earlier work
[10] = tested on: xenograft models of BRCA^mut high-grade serous ovarian cancer; conditions: monotherapy and combination with niraparib; cited from earlier work

**Q.** Which “patients with stable disease (RECIST v1.1)” value ([1]; 15 patients, all doses) does the source give for `Cn1cncc1-c1c(F)cncc1NC(=O)c1c(N)nn2cc(F)cnc12` [Tuvusertib] here?
**A.** 27%

**Q.** And the “duration of disease stabilization” value ([1]; patient with unconfirmed partial response, 150 mg BID 4 days on/3 days off)?
**A.** 9 months

**Q.** What about the “DLT anemia requiring blood transfusion” value ([2]; 130 mg QD) of the same molecule?
**A.** 1/8

**Q.** And the “DLT anemia requiring blood transfusion” value ([2]; 150 mg BID 4 days on/3 days off)?
**A.** 3/4

**Q.** What about the “DLT anemia requiring blood transfusion” value ([2]; 180 mg QD) of the same molecule?
**A.** 3/10

**Q.** What about the “median estimated DLT probability” value ([2]; 180 mg QD continuously) of the same molecule?
**A.** 23%

**Q.** What about the “upper boundary of the one-sided 95% credible interval of DLT probability” value ([2]; 180 mg QD continuously) of the same molecule?
**A.** 37%

**Q.** What about the “DLT anemia requiring blood transfusion” value ([2]; 220 mg QD 2 weeks on/1 week off) of the same molecule?
**A.** 2/6

**Q.** What about the “DLT anemia requiring blood transfusion” value ([2]; 270 mg QD) of the same molecule?
**A.** 1/4

**Q.** What about the “DLT upper gastrointestinal hemorrhage and decreased platelet counts (one each)” value ([2]; 270 mg QD) of the same molecule?
**A.** 2/4

**Q.** What about the “patients who experienced DLTs” value ([2]; as assessed by the SMC, observation period 21 days) of the same molecule?
**A.** Eleven

**Q.** And the “median estimated DLT probability” value ([2]; intermittent 2 weeks on/1 week off schedule, no MTD formally established)?
**A.** < 20%

**Q.** What about the “DLTs that were events of anemia requiring blood transfusion” value ([2]; of eleven patients with DLTs) of the same molecule?
**A.** 10

**Q.** And the “monocytes and NK cell subsets” value [3]?
**A.** Transient decreases

**Q.** What about the “dose proportionality of exposure” value ([4]; 5 to 270 mg) of the same molecule?
**A.** approximately dose proportional up to 180 mg QD and slightly more than proportional at higher doses

**Q.** What about the “PK steady-state conditions achieved” value ([4]; cycle 1) of the same molecule?
**A.** ≤ 8 days

**Q.** And the half-life ([4]; human, plasma, oral)?
**A.** 1.2 to 5.6 h

**Q.** And the Tmax ([4]; human, plasma, po)?
**A.** 0.5 to 3.5 h

**Q.** And the antitumor activity [5]?
**A.** antitumor activity as monotherapy

**Q.** And the “Anemia TEAE” value ([6]; Any grade, all doses, N = 55)?
**A.** 39 (71) n (%)

**Q.** What about the “Constipation TEAE” value ([6]; Any grade, all doses, N = 55) of the same molecule?
**A.** 13 (24) n (%)

**Q.** And the “Fatigue TEAE” value ([6]; Any grade, all doses, N = 55)?
**A.** 22 (40.0) n (%)

**Q.** And the “Nausea TEAE” value ([6]; Any grade, all doses, N = 55)?
**A.** 34 (62) n (%)

**Q.** And the “Vomiting TEAE” value ([6]; Any grade, all doses, N = 55)?
**A.** 21 (38) n (%)

**Q.** What about the “Anemia TEAE” value ([6]; Grade ≥3, all doses, N = 55) of the same molecule?
**A.** 20 (36) n (%)

**Q.** And the “Constipation TEAE” value ([6]; Grade ≥3, all doses, N = 55)?
**A.** 0 n (%)

**Q.** What about the “Fatigue TEAE” value ([6]; Grade ≥3, all doses, N = 55) of the same molecule?
**A.** 1 (2) n (%)

**Q.** And the “Nausea TEAE” value ([6]; Grade ≥3, all doses, N = 55)?
**A.** 0 n (%)

**Q.** And the “Vomiting TEAE” value ([6]; Grade ≥3, all doses, N = 55)?
**A.** 3 (6) n (%)

**Q.** What about the “treatment-related AE anemia” value ([6]; across all dose levels) of the same molecule?
**A.** 67%

**Q.** And the “treatment-related AE fatigue” value ([6]; across all dose levels)?
**A.** 38%

**Q.** What about the “treatment-related AE vomiting” value ([6]; across all dose levels) of the same molecule?
**A.** 33%

**Q.** What about the “TEAEs assessed as related to tuvusertib” value ([6]; all doses) of the same molecule?
**A.** 87%

**Q.** And the “abnormal ECG readings, vital signs, high-grade laboratory abnormalities” value ([6]; all doses)?
**A.** No clinically significant abnormal ECG readings, vital signs or high-grade laboratory abnormalities were observed

**Q.** What about the “patients who experienced at least one TEAE” value ([6]; all doses) of the same molecule?
**A.** 95%

**Q.** What about the “Any grade ≥3 TEAE” value ([6]; all doses, N = 55) of the same molecule?
**A.** 26 (47) n (%)

**Q.** And the “Any serious TEAE” value ([6]; all doses, N = 55)?
**A.** 15 (27) n (%)

**Q.** And the “Grade ≥3 TEAE related to tuvusertib” value ([6]; all doses, N = 55)?
**A.** 19 (35) n (%)

**Q.** And the “Serious TEAE related to tuvusertib” value ([6]; all doses, N = 55)?
**A.** 3 (6) n (%)

**Q.** And the “TEAE leading to permanent tuvusertib discontinuation” value ([6]; all doses, N = 55)?
**A.** 3 (6) n (%)

**Q.** And the “TEAE leading to temporary tuvusertib discontinuation” value ([6]; all doses, N = 55)?
**A.** 26 (47) n (%)

**Q.** What about the “TEAEs related to tuvusertib” value ([6]; all doses, N = 55) of the same molecule?
**A.** 48 (87) n (%)

**Q.** What about the “Any TEAE” value ([6]; all doses, N = 55, safety analysis set) of the same molecule?
**A.** 52 (95) n (%)

**Q.** What about the “constipation TEAE of any grade” value ([6]; at the MTD (n = 11)) of the same molecule?
**A.** 36%

**Q.** What about the “nausea TEAE of any grade” value ([6]; at the MTD (n = 11)) of the same molecule?
**A.** 55%

**Q.** And the “vomiting TEAE of any grade” value ([6]; at the MTD (n = 11))?
**A.** 36%

**Q.** What about the “grade ≥3 TEAE anemia” value ([6]; at the RDE) of the same molecule?
**A.** none seen

**Q.** What about the “nausea TEAE of any grade” value ([6]; at the RDE (n = 7)) of the same molecule?
**A.** 71%

**Q.** And the “anemia TEAE of any grade” value ([6]; overall)?
**A.** 71%

**Q.** And the “fatigue TEAE of any grade” value ([6]; overall)?
**A.** 40%

**Q.** And the “grade ≥3 TEAE lymphocyte count decreased” value ([6]; overall)?
**A.** 7%

**Q.** And the “grade ≥3 TEAE neutrophil count decreased” value ([6]; overall)?
**A.** 7%

**Q.** What about the “nausea TEAE of any grade” value ([6]; overall) of the same molecule?
**A.** 62%

**Q.** And the “grade ≥3 TEAE anemia” value ([6]; overall, majority at doses ≥ MTD)?
**A.** 36%

**Q.** What about the “Grade ≥4 platelet count decreased” value ([6]; reported at dose levels exceeding the MTD) of the same molecule?
**A.** 4%

**Q.** And the “Complete MRs for any mutations” value ([7]; ARID1A)?
**A.** 2/8

**Q.** What about the “Complete MRs for any mutations” value ([7]; ATRX) of the same molecule?
**A.** 2/5

**Q.** What about the “Complete MRs for any mutations” value ([7]; BRCA1/2) of the same molecule?
**A.** 2/11

**Q.** And the “Complete MRs for any mutations” value ([7]; DAXX)?
**A.** 2/3

**Q.** And the “MRs by tumor type” value ([7]; breast cancer, 1/3)?
**A.** 33%

**Q.** And the “MRs by tumor type” value ([7]; other tumor types, 4/21)?
**A.** 19%

**Q.** And the “MRs by tumor type” value ([7]; ovarian cancer, 5/10)?
**A.** 50%

**Q.** And the “MRs observed (patients)” value ([7]; patients treated with more than 130 mg QD, 14/37)?
**A.** 38%

**Q.** And the “patients showing a reduction in sum of tumor diameter” value ([7]; patients with MRs, 7/14)?
**A.** 50%

**Q.** And the “patients showing a reduction in sum of tumor diameter” value ([7]; patients without MRs, 8/33)?
**A.** 24%

**Q.** And the “MRs observed (patients)” value ([7]; the 10 patients who received lower doses)?
**A.** none

**Q.** What about the antitumor activity [8] of the same molecule?
**A.** antitumor activity as monotherapy

**Q.** What about the “synergy with other DDR-targeting treatments and DNA-damaging agents” value [9] of the same molecule?
**A.** pronounced synergy

**Q.** What about the antitumor activity [10] of the same molecule?
**A.** antitumor activity as monotherapy and in combination with the PARP inhibitor niraparib
